Laboratory results: EPA's CvTdb concentration-time database
Where “and” joins values, the source holds several entries; their conditions need not be identical. Identical values can stand only once.

What was measured:
human [1] = experiment: concentration in blood after dosing; negative times count back from the end of exposure; conditions: inhalation
In short: (§1)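 Data points giving concentration or amount against time came from published in vivo toxicokinetic studies and from two structured collections. PubMed searching, classifier screening and manual review located the studies. Most points were digitised from plot screenshots using WebPlotDigitizer, the rest were copied from tables, and all keep their reported units.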

human [2] = experiment: concentration in blood after dosing
In short: as §1

rat [3] = experiment: concentration in blood after dosing; conditions: inhalation
human [4] = experiment: concentration in expired air after dosing; negative times count back from the end of exposure; conditions: dosed: 1,3-butadiene, 5 ppm, inhalation, duration: 120 min
In short: as §1

human [5] = experiment: negative times count back from the end of exposure; conditions: dosed: toluene, 200 mg/m^3, inhalation, duration: 2 hr, male
In short: as §1

rat [6] = experiment: concentration in plasma after dosing; conditions: dosed: propylparaben, oral, male, Wistar
Rat [7] = experiment: concentration in plasma after dosing; conditions: dosed: Tamoxifen citrate, 0.3 mg/kg, iv, Female, Sprague-Dawley
Rat [8] = experiment: concentration in plasma after dosing; conditions: dosed: Tamoxifen citrate, 0.3 mg/kg, iv, Male, Sprague-Dawley
Rat [9] = experiment: concentration in plasma after dosing; conditions: dosed: Tamoxifen citrate, 0.3 mg/kg, iv, Female, Sprague-Dawley; remark: listed apart in the source
Rat [10] = experiment: concentration in plasma after dosing; conditions: dosed: Tamoxifen citrate, 0.3 mg/kg, iv, Male, Sprague-Dawley; remark: listed apart in the source
Rat [11] = experiment: concentration in plasma after dosing; conditions: dosed: Tamoxifen citrate, 0.3 mg/kg, iv, Male, Sprague-Dawley; remark: listed apart in the source
Rat [12] = experiment: concentration in plasma after dosing; conditions: dosed: Tamoxifen citrate, 0.3 mg/kg, iv, Female, Sprague-Dawley; remark: listed apart in the source
Rat [13] = experiment: concentration in plasma after dosing; conditions: dosed: Tamoxifen citrate, 0.3 mg/kg, iv, Sprague-Dawley
Rat [14] = experiment: concentration in plasma after dosing; conditions: dosed: Tamoxifen citrate, 0.3 mg/kg, iv, Male, Sprague-Dawley; remark: listed apart in the source
Rat [15] = experiment: concentration in plasma after dosing; conditions: dosed: Tamoxifen citrate, 0.3 mg/kg, iv, Female, Sprague-Dawley; remark: listed apart in the source

ClC=C(Cl)Cl [trichloroethene]
human [1], dosed: trichloroethene, 100 ppmv, duration: 240 min, male
Conditions	concentration in blood [µg/L]
0.2522 h	634
0.3977 h	426
0.9604 h	198
1.911 h	112
4.055 h	4.16

human [1], dosed: trichloroethene, 100 ppmv, duration: 240 min, male, during exposure
Conditions	concentration in blood [µg/L]
-226 s	1170
-175 s	1170
-3.513 h	588
-3.022 h	851
-2.029 h	1100
-1.031 h	1040

CCC(C)(C)OC [tert-amyl methyl ether]
dosed: tert-amyl methyl ether
Conditions	concentration in blood [µM]
human [1], 0.7676 h, 15 ppm, duration: 4 hr, male	2.3
human [1], 1.198 h, 15 ppm, duration: 4 hr, male	1.9
human [1], 2.571 h, 15 ppm, duration: 4 hr, male	1.14
human [1], 7.198 h, 15 ppm, duration: 4 hr, male	0.344
human [1], 19.78 h, 15 ppm, duration: 4 hr, male	0.0868
human [1], 338 s, 15 ppm, duration: 4 hr, male	4.22
human [2], 0 h, 3.8 ppm, inhalation, duration: 4 hr	0.589
human [2], 2.022 h, 3.8 ppm, inhalation, duration: 4 hr	0.208
human [2], 2.034 h, 38.4 ppm, inhalation, duration: 4 hr	1.35
human [2], 3.985 h, 38.4 ppm, inhalation, duration: 4 hr	0.801
human [2], 4.008 h, 3.8 ppm, inhalation, duration: 4 hr	0.139
human [2], 6.018 h, 38.4 ppm, inhalation, duration: 4 hr	0.611
human [2], 6.02 h, 3.8 ppm, inhalation, duration: 4 hr	0.111
human [2], 7.969 h, 38.4 ppm, inhalation, duration: 4 hr	0.438
human [2], 9.976 h, 38.4 ppm, inhalation, duration: 4 hr	0.225
human [2], 10.01 h, 3.8 ppm, inhalation, duration: 4 hr	0.085
human [2], 12.01 h, 38.4 ppm, inhalation, duration: 4 hr	0.183
human [2], 12.05 h, 3.8 ppm, inhalation, duration: 4 hr	0.0737
human [2], 99 s, 38.4 ppm, inhalation, duration: 4 hr	4.5

human [2], dosed: tert-amyl methyl ether, oral
Conditions	concentration in blood [µM]
1.016 h, 15 mg	0.145
1.043 h, 5 mg	0.0608
2.059 h, 15 mg	0.0702
2.113 h, 5 mg	0.0294
3.073 h, 5 mg	0.0139
4.009 h, 15 mg	0.033
4.034 h, 5 mg	0.0092
6.041 h, 15 mg	0.0199
6.064 h, 5 mg	0.00634
8.046 h, 15 mg	0.0169
8.067 h, 5 mg	0.00385
9.995 h, 15 mg	0.00991
10.04 h, 5 mg	0.00313
12 h, 15 mg	0.00416

human [1], dosed: tert-amyl methyl ether, 15 ppm, duration: 4 hr, male, during exposure
Conditions	concentration in blood [µM]
-4 h	0.00605
-3.022 h	1.71
-1.895 h	3.49
-0.981 h	3.58

Cc1ccc(C)c(C)c1 [1,2,4-trimethylbenzene]
concentration in blood [µM], dosed: 1,2,4-trimethylbenzene
Conditions	2 ppm	25 ppm
human [1], -0.2345 h, duration: 2 hr, during exposure	0.506	–
human [1], -0.2897 h, duration: 2 hr, during exposure	–	7.18
human [1], -0.4552 h, duration: 2 hr, during exposure	–	7.54
human [1], -0.4828 h, duration: 2 hr, during exposure	0.516	–
human [1], -0.731 h, duration: 2 hr, during exposure	0.433	–
human [1], -0.7862 h, duration: 2 hr, during exposure	–	6.91
human [1], -0.9793 h, duration: 2 hr, during exposure	0.409	–
human [1], -1.007 h, duration: 2 hr, during exposure	–	6.09
human [1], -1.228 h, duration: 2 hr, during exposure	0.327	–
human [1], -1.255 h, duration: 2 hr, during exposure	–	6.03
human [1], -1.476 h, duration: 2 hr, during exposure	0.291	4.46
human [1], -1.724 h, duration: 2 hr, during exposure	0.231	–
human [1], -1.752 h, duration: 2 hr, during exposure	–	3.54
human [1], -1.89 h, duration: 2 hr, during exposure	0.147	–
human [1], -1.917 h, duration: 2 hr, during exposure	–	2.54
human [1], -50 s, duration: 2 hr, during exposure	0.552	–
human [1], -248 s, duration: 2 hr, during exposure	–	7.99
human [2], 0.1793 h, inhalation, duration: 2 hr	–	0.97
human [2], 0.2345 h, inhalation, duration: 2 hr	0.0677	–
human [2], 0.5655 h, inhalation, duration: 2 hr	0.0526	–
human [2], 0.5931 h, inhalation, duration: 2 hr	–	0.459
human [2], 1.503 h, inhalation, duration: 2 hr	–	0.658
human [2], 2.579 h, inhalation, duration: 2 hr	–	0.404
human [2], 3.572 h, inhalation, duration: 2 hr	–	0.314

concentration in blood [µM], human [1], dosed: 1,2,4-trimethylbenzene, duration: 2 hr
Conditions	2 ppm	25 ppm
0.1241 h	0.249	–
0.1793 h	–	3.64
0.2345 h	0.237	–
0.2621 h	–	3.11
0.5655 h	0.164	2.42
0.9793 h	0.0872	–
1.062 h	–	1.61
1.476 h	0.0951	–
1.531 h	–	1.36
1.972 h	–	0.989
2.524 h	0.0753	0.863
2.966 h	0.0515	–
3.186 h	–	0.79
3.517 h	–	0.683
3.959 h	–	0.614
11.99 h	–	0.171
21.97 h	–	0.134
248 s	0.288	4.17

CCCCCCCC [octane]
concentration in blood, rat [3], dosed: octane, duration: 2 hr, male, Fischer-344
Conditions	0.1291 h	0.3815 h	0.705 h	171 s	183 s
1000 ppm	3.81 mg/L and 4.51 mg/L	1.73 mg/L and 2.02 mg/L	0.777 mg/L and 0.96 mg/L	5.73 mg/L and 7.18 mg/L	–
5000 ppm	–	–	–	–	30.2 mg/L and 25.9 mg/L and 22.8 mg/L

C=CC=C [1,3-butadiene]
rat [3], dosed: 1,3-butadiene, duration: 6 hr, Sprague Dawley
Conditions	concentration in blood [µM]
1.898 h, 63 ppm	1.29
1.898 h, 616 ppm	15.3
1.898 h, 1249 ppm	31.2
2.9 h, 63 ppm	1.4
2.9 h, 616 ppm	17.2
2.9 h, 1249 ppm	35.4
3.895 h, 63 ppm	1.25
3.895 h, 616 ppm	16.5
3.903 h, 1249 ppm	38.7
5.893 h, 616 ppm	18.5
5.901 h, 63 ppm	1.26
5.901 h, 1249 ppm	39.6
5.931 h, 1249 ppm	9.11
5.962 h, 1249 ppm	6
5.977 h, 63 ppm	0.342
5.993 h, 616 ppm	4.05
6.016 h, 1249 ppm	7.44
6.077 h, 63 ppm	0.286
6.092 h, 616 ppm	2.8
6.092 h, 1249 ppm	4.21
6.176 h, 1249 ppm	4.26
6.184 h, 616 ppm	3.1
6.23 h, 63 ppm	0.198
6.314 h, 63 ppm	0.181
6.329 h, 616 ppm	2.35
6.391 h, 63 ppm	0.101

human [4]
Conditions	concentration in expired air [ppm]
0.1234 h	0.329
0.1404 h	0.298
0.1642 h	0.278
0.1948 h	0.278
0.2288 h	0.267
0.2661 h	0.267
0.3375 h	0.226
0.402 h	0.206
0.436 h	0.185
0.4734 h	0.175
0.5006 h	0.144
0.5447 h	0.144
0.6059 h	0.144
0.6602 h	0.123
0.701 h	0.123
0.7588 h	0.103
0.8029 h	0.103
0.8505 h	0.0823
0.9049 h	0.0823
16 s	4.55
77 s	0.782
126 s	0.535
200 s	0.473
249 s	0.35
334 s	0.37

human [4], during exposure
Conditions	concentration in expired air [ppm]
-1.834 h	3.95
-1.67 h	4.25
-1.501 h	3.62
-1.331 h	4.38
-1.168 h	4.56
-0.9977 h	3.77
-0.8313 h	3.79
-0.6614 h	4.14
-0.3284 h	4.31
-0.1653 h	4.58

O=C(O)CNC(=O)c1ccccc1 [hippuric acid]
human [5]
Conditions	amount in urine after dosing [µmol/min]
3.981 h	2.61
7.978 h	0.699
12.06 h	0.451
20.04 h	0.258

Conditions	amount in urine after dosing [µmol/min]
human [5], -49 s, during exposure	4.88

CCCOC(=O)c1ccc(O)cc1 [propylparaben]
concentration in plasma [ng/mL], rat [6]
Conditions	0.2504 h	0.5008 h	0.9984 h	1.002 h	2 h	2.003 h	4 h	4.003 h	297 s
3 mg/kg	871	280	–	88.4	82.5	–	–	–	495
10 mg/kg	3140	1720	466	–	271	–	23.6	–	1790
100 mg/kg	8510	7830	4220	–	2980	–	495	–	8610
1000 mg/kg	14100	17200	–	11500	–	9040	–	6390	15900

CC/C(=C(\c1ccccc1)c1ccc(OCCN(C)C)cc1)c1ccccc1 [Tamoxifen, free base]
concentration in plasma [ng/mL]
Conditions	Rat [7]	Rat [8]	Rat [9]	Rat [10]	Rat [11]	Rat [12]	Rat [14]	Rat [15]
0.25 h	9.8	–	10.6	23.4	17.9	–	27.8	19.2
0.5 h	7.72	–	11.7	17.5	14	–	21.3	16.9
1 h	6.48	5.39	7.86	11.1	9.45	11.8	12.5	12.4
2 h	6.85	5.6	6.98	6.63	5.39	6.28	7.97	8.82
4 h	5.08	5.43	4.36	4.12	13	4.6	4.45	4.36
8 h	–	4.84	–	–	–	–	–	–

concentration in plasma, Rat [13]
Conditions	0.25 h	0.5 h	1 h	2 h	4 h	8 h
Female	7.64 ng/mL and 17.2 ng/mL	7.57 ng/mL and 13.4 ng/mL	5.28 ng/mL	–	–	–
Male	7.83 ng/mL	8.42 ng/mL	5.43 ng/mL	4.66 ng/mL	5.32 ng/mL	5.19 ng/mL
